Results: ChEMBL document CHEMBL4706580, “4-Amino-1,2,4-triazole-3-thione-derived Schiff bases as metallo-β-lactamase inhibitors” (Eur J Med Chem, 2020)
Active and inactive are the calls of the source. The calls are words filed in the database; no cut-off is given here.

Assays:
[1] = Inhibition of beta-lactamase IMP-1 (unknown origin) expressed in Escherichia coli BL21(DE3) using imipenem as substrate by measuring substrate hydrolysis by spectrophotometric analysis
How it was run: (§1)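 Purified enzyme (overproduced in E. coli BL21(DE3), pET-9a; ion-exchange and gel filtration), 1-70 nM final. Reporter substrate 150 μM imipenem, read at 300 nm, 30 °C, 50 mM HEPES pH 7.5. Single-point screen at 100 or 200 μM; Ki from v0/vi vs [I] (0.5–1,000 μM final) assuming competitive inhibition, or Dixon plot. Triplicate.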

[2] = Inhibition of beta-lactamase CphA (unknown origin) expressed in Escherichia coli BL21(DE3) using imipenem as substrate by measuring substrate hydrolysis by spectrophotometric analysis
How it was run: (§2)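 Enzyme 0.2–0.8 nM in 15 mM cacodylate pH 6.5, no added zinc, pre-incubated 30 min at 21 °C with inhibitor (100 μM screen). Imipenem substrate added from 10 mM stock; hydrolysis at 300 nm, 30 °C. Residual activity vs three uninhibited samples; Ki (1–100 μM inhibitor) by Hanes linearization, competitive model. Triplicate.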

[3] = Inhibition of beta-lactamase VIM2 (unknown origin) expressed in Escherichia coli BL21(DE3) using imipenem as substrate by measuring substrate hydrolysis at 100 uM by spectrophotometric analysis; how it was run: as §1
[4] = Inhibition of beta-lactamase IMP-1 (unknown origin) expressed in Escherichia coli LZ2310 assessed as potentiation of ceftazidime antibacterial activity by measuring ceftazidime induced diameter of inhibition zone at 40 uM incubated for 18 hrs by disk diffusion method (reference value: 9 mm)
How it was run: (§3)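 Efflux-deficient E. coli LZ2310 (NorE, MdfA, AcrA knocked out) carrying pLB-II with the cloned MBL gene. Mueller-Hinton, CLSI disk diffusion; antibiotic disks (30 µg cefoxitin for VIM-2, 10 µg ampicillin for VIM-4, 30 µg ceftazidime for NDM-1/IMP-1) loaded with inhibitor in DMSO (≤15 µL). Zone diameter after 18 h, 35 ± 1 °C; DMSO and 220 µg EDTA controls. Triplicate.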

[5] = Inhibition of beta-lactamase VIM2 (unknown origin) expressed in Escherichia coli BL21(DE3) using imipenem as substrate by measuring substrate hydrolysis at 200 uM by spectrophotometric analysis; how it was run: as §1
[6] = Inhibition of beta-lactamase VIM4 (unknown origin) expressed in Escherichia coli BL21(DE3) using imipenem as substrate by measuring substrate hydrolysis by spectrophotometric analysis; how it was run: as §1
[7] = Inhibition of beta-lactamase NDM1 (unknown origin) expressed in Escherichia coli BL21(DE3) using cefotaxime/nitrocefin as substrate by measuring substrate hydrolysis at 200 uM by spectrophotometric analysis
[8] = Inhibition of beta-lactamase NDM1 (unknown origin) expressed in Escherichia coli BL21(DE3) using cefotaxime/nitrocefin as substrate by measuring substrate hydrolysis at 100 uM by spectrophotometric analysis
[9] = Inhibition of beta-lactamase L1 (unknown origin) expressed in Escherichia coli BL21(DE3) using nitrocefin as substrate by measuring substrate hydrolysis preincubated for 30 mins by spectrophotometric analysis
How it was run: (§4)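 Enzyme 0.2–0.8 nM in 25 mM HEPES pH 7.5 with 50 μM ZnCl2 final, pre-incubated 30 min at 21 °C with inhibitor (100 μM screen). Nitrocefin 100 μM final, read at 482 nm, 30 °C. Residual activity vs three uninhibited samples; Ki (1–100 μM inhibitor) from Hanes linearization, competitive model. Triplicate.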

[10] = Inhibition of beta-lactamase VIM-4 (unknown origin) expressed in Escherichia coli LZ2310 assessed as potentiation of ampicillin antibacterial activity by measuring ampicillin induced diameter of inhibition zone at 40 uM incubated for 18 hrs by disk diffusion method (reference value: 6 mm); how it was run: as §3
[11] = Inhibition of beta-lactamase NDM-1 (unknown origin) expressed in Escherichia coli LZ2310 assessed as potentiation of ceftazidime antibacterial activity by measuring ceftazidime induced diameter of inhibition zone at 40 uM incubated for 18 hrs by disk diffusion method (reference value: 15 mm); how it was run: as §3
[12] = Inhibition of beta-lactamase VIM-2 (unknown origin) expressed in Escherichia coli LZ2310 assessed as potentiation of cefoxitin antibacterial activity by measuring cefoxitin induced diameter of inhibition zone at 40 uM incubated for 18 hrs by disk diffusion method (reference value: 14 mm); how it was run: as §3
[13] = Inhibition of beta-lactamase IMP-1 (unknown origin) expressed in Escherichia coli BL21(DE3) using imipenem as substrate by measuring substrate hydrolysis at 200 uM by spectrophotometric analysis; how it was run: as §1
[14] = Inhibition of beta-lactamase NDM1 (unknown origin) expressed in Escherichia coli BL21(DE3) using cefotaxime/nitrocefin as substrate by measuring substrate hydrolysis by spectrophotometric analysis
How it was run: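 His-tagged enzyme from E. coli BL21(DE3) pET-15b, affinity-purified, 1-70 nM final. Reporter substrate 120 μM cefotaxime (260 nm) or 100 μM nitrocefin (482 nm), 30 °C, 50 mM HEPES pH 7.5. Inhibitor 0.5–1,000 μM final; competitive Ki from v0/vi vs [I] slope or Dixon plot. Triplicate.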

[15] = Inhibition of beta-lactamase IMP-1 (unknown origin) expressed in Escherichia coli BL21(DE3) using imipenem as substrate by measuring substrate hydrolysis at 100 uM by spectrophotometric analysis; how it was run: as §1
[16] = Inhibition of beta-lactamase VIM2 (unknown origin) expressed in Escherichia coli BL21(DE3) using imipenem as substrate by measuring substrate hydrolysis by spectrophotometric analysis; how it was run: as §1
[17] = Inhibition of beta-lactamase L1 (unknown origin) expressed in Escherichia coli BL21(DE3) using nitrocefin as substrate by measuring substrate hydrolysis at 100 uM preincubated for 30 mins by spectrophotometric analysis; how it was run: as §4
[18] = Inhibition of beta-lactamase VIM4 (unknown origin) expressed in Escherichia coli BL21(DE3) using imipenem as substrate by measuring substrate hydrolysis at 100 uM by spectrophotometric analysis; how it was run: as §1
[19] = Inhibition of beta-lactamase VIM4 (unknown origin) expressed in Escherichia coli BL21(DE3) using imipenem as substrate by measuring substrate hydrolysis at 200 uM by spectrophotometric analysis; how it was run: as §1
[20] = Inhibition of beta-lactamase L1 (unknown origin) expressed in Escherichia coli BL21(DE3) using nitrocefin as substrate by measuring substrate hydrolysis at 200 uM preincubated for 30 mins by spectrophotometric analysis
[21] = Inhibition of beta-lactamase CphA (unknown origin) expressed in Escherichia coli BL21(DE3) using imipenem as substrate by measuring substrate hydrolysis at 100 uM by spectrophotometric analysis; how it was run: as §2
[22] = Inhibition of beta-lactamase CphA (unknown origin) expressed in Escherichia coli BL21(DE3) using imipenem as substrate by measuring substrate hydrolysis at 200 uM by spectrophotometric analysis

inhibition [3] | inhibition zone (IZ) [4] | inhibition [5] | inhibition [7] | inhibition [8] | inhibition zone (IZ) [12] | inhibition [15] | inhibition [17] | inhibition [18] | inhibition [21] | SMILES | Ki [1] | Ki [2] | Ki [6] | Ki [9] | other results
– | 9 mm | – | – | – | 14 mm | inactive | – | – | – | O=C(O)c1ccccc1/C=N/n1c(C(c2ccccc2)c2ccccc2)n[nH]c1=S | – | 13 µM | 9 µM | 0.1 µM | inhibition zone (IZ) [11]: 15 mm; inhibition [13]: inactive; Ki [14]: 4.1 µM
inactive | – | inactive | – | – | – | 30% | inactive | inactive | 30% | S=c1[nH]nc(CC(c2ccccc2)c2ccccc2)n1/N=C/c1ccc(OCc2ccccc2)cc1 | – | – | – | – | inhibition [19]: inactive; inhibition zone (IZ) [11]: 15 mm; inhibition [20]: inactive
inactive | 9 mm | inactive | inactive | inactive | 14 mm | – | – | – | – | S=c1[nH]nc(-c2cccc3ccccc23)n1/N=C/c1ccc(OCc2ccccc2)cc1 | 0.1 µM | 4 µM | 2.4 µM | 30 µM | –
30% | – | – | inactive | inactive | – | 33% | 40% | 60% | inactive | Oc1ccc(/C=N/n2c(COc3ccc4ccccc4c3)n[nH]c2=S)c(O)c1 | – | – | – | – | inhibition [22]: inactive
inactive | – | inactive | – | – | – | inactive | 40% | inactive | – | S=c1[nH]nc(-c2ccc(Cl)cc2)n1/N=C/c1ccc(OCc2ccccc2)cc1 | – | – | – | – | inhibition [19]: inactive; inhibition zone (IZ) [11]: 15 mm; inhibition [13]: inactive; Ki [14]: 4.1 µM

Second part, the molecule before the results:

SMILES | inhibition [3] | inhibition zone (IZ) [4] | inhibition [5] | inhibition [7] | inhibition [8] | inhibition zone (IZ) [12] | inhibition [15] | inhibition [17] | inhibition [18] | inhibition [21] | Ki [1] | Ki [2] | Ki [6] | Ki [9] | other results
Cc1ccccc1-c1n[nH]c(=S)n1/N=C/c1ccccc1[N+](=O)[O-] | inactive | 9 mm | inactive | inactive | inactive | – | – | – | – | – | 11 µM | 5 µM | 2.4 µM | 30 µM | inhibition zone (IZ) [10]: 6 mm
Cc1ccccc1-c1n[nH]c(=S)n1/N=C/c1cccc(-c2cccc(C(=O)O)c2)c1 | – | 9 mm | – | inactive | inactive | 14 mm | – | – | – | – | 9 µM | 40 µM | 0.3 µM | 0.9 µM | Ki [16]: 1.1 µM; inhibition zone (IZ) [10]: 6 mm
Cc1ccccc1-c1n[nH]c(=S)n1/N=C/c1ccc(C(=O)O)cc1 | – | 9 mm | – | inactive | inactive | 14 mm | – | 59% | 57% | – | 11 µM | 31 µM | – | – | Ki [16]: 11 µM
Oc1ccc(/C=N/n2c(Cc3ccccc3)n[nH]c2=S)c(O)c1 | 30% | – | – | inactive | inactive | – | 37% | 46% | 47% | inactive | – | – | – | – | inhibition [22]: inactive
COc1ccc(/C=N/n2c(-c3ccccc3C)n[nH]c2=S)c(O)c1 | 58% | 9 mm | – | – | 32% | – | – | 55% | 55% | – | 9 µM | 32 µM | – | – | –
Oc1ccc(/C=N/n2c(-c3cccc4ccccc34)n[nH]c2=S)c(O)c1 | inactive | 10 mm | inactive | inactive | inactive | – | – | – | 32% | – | 10 µM | 4 µM | – | 2 µM | inhibition zone (IZ) [10]: 6 mm
O=C(O)c1ccccc1/C=N/n1c(-c2ccncc2)n[nH]c1=S | – | – | – | 50% | – | – | 45% | 32% | 73% | inactive | – | – | – | – | inhibition [22]: inactive
